Screening data: PubChem, several laboratories
TRPN1 ag: agonists of zebrafish TRPN1 channel; HEK293 zebrafish TRPN1-YFP, Fluo-8 calcium fluorescence; 100% = response to 87 µM carbachol; activation, % at 3 µM; 220,000 tested, 0.18% active; AID 1424;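 active means activation above its plate's cutoff, the mean activation of test wells on that plate plus 3 SD, cut at about 19% in these data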;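 further: 0% = DMSO alone and 100% = 87 µM carbachol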
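Material – zebrafish TRPN1-YFP in HEK293 cells · Doses – 3 µM single point · Schedule – dye 1 h 37 °C plus 30 min RT · Signal – Fluo-8 calcium fluorescence, excitation 470-495 nm, emission 515-575 nm · Read-out – % activation versus carbachol response · Control set – carbachol high, DMSO low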
Biofilm kill mix: mixtures killing C. albicans biofilm; C. albicans biofilm persisters + clotrimazole, fluorescence viability; primary screen in compound mixtures of four per well; inhibition, % at 7.6 µM; 120,000 tested, 0.02% active;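 active means inhibition above 30.3% in the primary screen of four-compound pools, then above 30% when the compound was retested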;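 further: compounds exposed to preformed 24 h biofilms for 48 h; 0% = untreated biofilm control and 100% = clotrimazole plus chlorhexidine kill blank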
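Probe or stimulus – Clotrimazole 50 µg/mL co-treatment · System – C. albicans biofilms · Schedule – 24 h biofilm formation, then 48 h compound exposure, 37 °C · Evaluation – percent inhibition of biofilm viability · Technique – 2-h Alamar Blue fluorescence, 535/590 nm excitation/emission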
TRPML3 agonist: activates the human TRPML3 channel. Q8TDD5. HEK293 TRPML3-YFP, Fluo-8 calcium fluorescence; 100% = the carbachol control signal. activation, % at 3 µM. 220,000 tested, 0.29% active. AID 1448;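 active means activation above its plate's cutoff, the mean activation of the plate's test wells plus 3 SD, cut at about 12% in these data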;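 further: 0% = DMSO only wells and 100% = carbachol wells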
Target sequence (Q8TDD5 whole entry, looked up): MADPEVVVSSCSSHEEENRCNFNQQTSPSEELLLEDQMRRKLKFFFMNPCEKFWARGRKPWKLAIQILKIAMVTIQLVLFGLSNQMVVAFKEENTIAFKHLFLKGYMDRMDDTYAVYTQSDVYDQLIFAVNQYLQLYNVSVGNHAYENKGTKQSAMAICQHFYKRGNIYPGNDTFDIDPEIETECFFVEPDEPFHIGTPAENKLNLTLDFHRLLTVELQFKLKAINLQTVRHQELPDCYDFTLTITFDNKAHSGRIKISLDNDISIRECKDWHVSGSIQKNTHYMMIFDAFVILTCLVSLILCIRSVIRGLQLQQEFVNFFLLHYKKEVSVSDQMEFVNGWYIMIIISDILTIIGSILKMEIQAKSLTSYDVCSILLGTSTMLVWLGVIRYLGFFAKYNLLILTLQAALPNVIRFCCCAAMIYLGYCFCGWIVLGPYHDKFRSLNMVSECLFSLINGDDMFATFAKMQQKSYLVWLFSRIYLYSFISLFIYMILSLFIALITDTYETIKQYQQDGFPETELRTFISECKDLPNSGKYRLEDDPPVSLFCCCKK
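Test system – HEK293 line with stable expression of human TRPML3-YFP channel · Control set – carbachol 87 µM final as high control (100%), DMSO as low control (0%) · Signal – Fluo-8 calcium dye fluorescence, ex 470-495, em 515-575 nm · Incubation – 1-h 37 °C dye load, 5-s basal, 120-s post-compound reads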
ABCG2 block: inhibitors of human ABCG2 transporter, ABCB1 counter-screen | AID 1325 | 190,000 tested, 0.1% active | IgMXP3 cells, JC-1 efflux, flow cytometry | inhibition, % at 6.6 µM;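 active means inhibition above 80%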;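 further: 0% = DMSO and 100% = nicardipine control wells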
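Times: 10 min at 25 °C | Test system: Two drug-resistant human cell lines, ABCG2 and ABCB1 | Quantity: 3 million cells/mL final, two lines in 1:1 ratio | Signal: Flow cytometry, 530 nm JC-1 signal | Dosing: Compound at 6.6 µM | Controls: Nicardipine and DMSO wells | Reagent: JC-1 as fluorescent efflux pump substrate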
ROMK mod: modulators of human ROMK potassium channel; 130,000 tested, 2% active; P48048; B-score at 10 µM; Tet-inducible ROMK, thallium flux fluorescence; actives lie on both sides; AID 1918;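 active means signal ratio slope over the read window, or its plate-corrected B-score, at least 3 SD from the plate mean, either direction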;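 further: B-score of the F/F0 ratio slope over 7 to 12 s after thallium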
ABCB1 inh: blocks JC-1 efflux by human ABCB1 transporter. 190,000 tested, 0.067% active. CCRF-Adr cells, flow cytometry. inhibition, % at 6.6 µM. P08183; in the data active means inhibition above about 40%;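 further: 0% = vehicle and 100% = reference inhibitor; higher value means more JC-1 retained so stronger ABCB1 efflux block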
* marks the source's active call; other numbers are inactive results; . = not tested or not shown. Many of the other results were omitted from the sample, so hits are more common in it than they were.

SMILES	TRPN1 ag	Biofilm kill mix	TRPML3 agonist	ABCG2 block	ROMK mod	ABCB1 inh
Cn1c(/C(C#N)=C/c2ccncc2)nc2ccccc21	0	19	0	3	-3.6*	0
CCCCCc1cc(=O)[nH]c(=S)[nH]1	1	17	0	.	.	.
COc1cc(N2CCCC2)c(OC)cc1/C=C1/NC(=S)NC1=O	60*	-5	17*	15	.	2
CC(C)c1nc2c(c(=O)c3ccccc3n2C)c(=O)n1CCc1ccccc1	21*	15	9	.	.	.
COc1cc2c3nnc(-c4ccc(F)cc4)c-3cn(Cc3ccccc3F)c2cc1OC	0	11	-1	0	-4*	0
CCCN(CCC)C(=O)CSc1nc2ccccc2c(=O)n1C1CCCC1	-2	.	-2	44	-2.8	52*
CC1Cc2ccccc2N1C(=O)C1CCCN(S(=O)(=O)c2cccc3nsnc23)C1 (centres undefined)	-1	.	-1	7	-3.1*	3
O=C1CC(/C=C/c2ccccc2)=Nc2ccccc2N1	1	-10	1	3	-0.58	1
CCN(CC)c1ccc2cc(C=O)c(=O)oc2c1	39*	.	19*	21	.	12
CCOc1ccc(S(=O)(=O)N2CCCCC2)c2ccccc12	-1	.	62*	4	0.079	1
Fc1ccccc1Sc1ccccc1CNC1=NCCN1	0	8	1	2	-0.79	0
CCOC(=O)C1CCN(C(c2cc3ccc(C)c(C)c3[nH]c2=O)c2nnnn2C2CCCCC2)CC1 (centres undefined)	0	.	0	-3	-2.5*	-1
Cc1cc(C)c(NC(=O)C(C)c2cccc(C(=O)c3ccccc3)c2)c(C)c1 (centres undefined)	-3	.	-1	10	0.016	1
Cn1c(/C(C#N)=C/c2ccc(O)cc2)nc2ccccc21	-1	2	0	.	.	.
CC(NC(=O)COC(=O)C1CSC2(C)CCC(=O)N12)C12CC3CC(CC(C3)C1)C2 (centres undefined)	0	7	1	5	0.12	1
O=C(N/N=C/c1ccc([N+](=O)[O-])o1)c1ccccc1NS(=O)(=O)c1cccs1	0	12	1	.	0.48	.
FC(F)(F)c1cccc(-c2nc3nc(Cl)c(Cl)nc3[nH]2)c1	32*	9	14*	.	.	.
O=c1cc2oc3cc(O)c(O)cc3c(-c3ccccc3O)c-2cc1O	18	23	12*	.	.	.
COc1ccc(C(=O)NN)cc1	0	16	0	.	.	.
CCOc1cc(N2CCOCC2)c(OCC)cc1NC(=S)NCCCOC	1	5	1	9	0.27	1
O=[N+]([O-])c1ccc(O)c2ncccc12	-1	32*	0	2	.	0
CC(C)(C)C(=O)NC(=S)NNC(=O)c1ccc(Cl)cc1Cl	171*	13	103*	0	-0.53	0
COc1cc2c3nnc(-c4ccccc4)c-3cn(Cc3ccccc3F)c2cc1OC	-2	13	1	1	-6.8*	0
COc1cccc(NC(=O)Nc2ccc(Cc3ccncc3)cc2)c1	3	18	2	1	-0.55	0
Cc1sc2nc(CN3CCOCC3)[nH]c(=S)c2c1C	-1	-5	0	0	8.6*	0
SMILES	TRPN1 ag	Biofilm kill mix	TRPML3 agonist	ABCG2 block	ROMK mod	ABCB1 inh
Cc1ccc(N/C=C(\[N+](=O)[O-])S(=O)(=O)c2ccccc2)cc1	1	20	1	0	0.3	0
CCCN1C2CCCC1CC(NC(=O)Nc1cccc(C(C)=O)c1)C2 (centres undefined)	1	.	1	-1	.	0
COc1ccc(N=Nc2nc3ccc(Br)cc3n2C)cc1	39*	.	30*	2	.	1
CSC1=NSC2=NC(=O)/C(=C\c3cccs3)C(=N)N12	2	20	0	78	-0.75	1
COc1ccc(S(=O)(=O)Nc2cc(Sc3ncn[nH]3)c(O)c3ccccc23)cc1	1	.	1	-1	-6.3*	0
COc1cc(/C=C(\C#N)C(=O)NCCc2ccccc2)cc(OC)c1O	13	17	5	32	-2.7	1
O=C(Nc1nc(-c2cc(F)ccc2F)cs1)C1=NN(c2ccccc2)C(=O)CC1	0	-3	0	2	0.26	0
